In ChEMBL document CHEMBL1255406, “Production of a class II two-component lantibiotic of Streptococcus pneumoniae using the class I nisin synthetic machinery and leader sequence” (2010):
Converted amounts (≈) assume the structure as drawn. The source made the active and inactive calls. No cut-off for these calls is given here. Peptide text beside a SMILES is read from it.

Tests used:
[1] = tested on: Streptococcus mitis; test: Antimicrobial activity against Streptococcus mitis assessed as growth inhibition in presence of trypsin; type: functional, organism-based
In short: (§1)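 Strains in GM17 at 37°C, diluted 1:50 from overnight and grown to OD600 0.2, then exposed to peptide dilutions. OD600 read every 30 min. MIC = lowest inhibiting concentration when untreated cells reach half-maximal OD. At least triplicate.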

[2] = tested on: Staphylococcus aureus; test: Antimicrobial activity against Staphylococcus aureus assessed as growth inhibition in presence of trypsin; type: functional, organism-based; in short: as §1
[3] = tested on: Enterococcus faecalis; test: Antimicrobial activity against Enterococcus faecalis assessed as growth inhibition in presence of leucine aminopeptidase; type: functional, organism-based
In short: (§2)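 Leader cleaved by 30 min incubation at 37°C with leucine aminopeptidase in phosphate buffer, pH 7.4. Strains in GM17 at 37°C, diluted 1:50 from overnight and grown to OD600 0.2, then mixed with peptide dilutions. OD600 monitored every 30 min. MIC = lowest concentration inhibiting growth, read when untreated cultures reach half-maximal OD. At least triplicate.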

[4] = tested on: Enterococcus faecalis; test: Antimicrobial activity against Enterococcus faecalis assessed as growth inhibition in presence of trypsin; type: functional, organism-based; in short: as §1
[5] = tested on: Micrococcus flavus; test: Antimicrobial activity against Micrococcus flavus assessed as growth inhibition in presence of leucine aminopeptidase; type: functional
In short: (§3)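 Broth microdilution MIC in GM17 in 96-well plates. Overnight M. flavus culture diluted 1:50 and grown to OD600 0.2, then 150 µl culture mixed with 50 µl medium containing serial peptide concentrations. Incubated overnight at a temperature suited to the strain (M. flavus grown at 30°C), with OD600 read every 30 min. MIC is the lowest concentration inhibiting growth, read when untreated cells reach half-maximal OD. At least triplicate.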

[6] = tested on: Staphylococcus aureus; test: Antimicrobial activity against Staphylococcus aureus assessed as growth inhibition in presence of leucine aminopeptidase; type: functional, organism-based; in short: as §2
[7] = tested on: Streptococcus pneumoniae; test: Antimicrobial activity against Streptococcus pneumoniae assessed as growth inhibition in presence of leucine aminopeptidase; type: functional, organism-based; in short: as §2
[8] = tested on: Streptococcus mitis; test: Antimicrobial activity against Streptococcus mitis assessed as growth inhibition in presence of leucine aminopeptidase; type: functional, organism-based; in short: as §2
[9] = tested on: Micrococcus flavus; test: Antimicrobial activity against Micrococcus flavus assessed as growth inhibition in presence of trypsin; type: functional; in short: as §3
[10] = tested on: Streptococcus pneumoniae; test: Antimicrobial activity against Streptococcus pneumoniae assessed as growth inhibition in presence of trypsin; type: functional, organism-based; in short: as §1
[11] = tested on: Micrococcus flavus; test: Antimicrobial activity against Micrococcus flavus assessed as growth inhibition; type: functional; in short: as §3

| Structure (SMILES) | growth inhibition (GI) [1] | growth inhibition (GI) [2] | growth inhibition (GI) [3] | growth inhibition (GI) [4] | MIC [5] [µM] | growth inhibition (GI) [6] | growth inhibition (GI) [7] | growth inhibition (GI) [8] | MIC [9] [µM] | growth inhibition (GI) [10] | MIC [11] [µM] |
| --- | --- | --- | --- | --- | --- | --- | --- | --- | --- | --- | --- |
| CC[C@H](C)[C@H](NC(=O)[C@H](Cc1ccccc1)NC(=O)[C@H](CO)NC(=O)[C@H](CC(C)C)NC(=O)[C@@H](NC(=O)[C@H](C)NC(=O)[C@H](CO)NC(=O)[C@H](CS)NC(=O)[C@@H](NC(=O)[C@@H](NC(=O)[C@@H](NC(=O)[C@@H](N)CO)[C@@H](C)O)[C@@H](C)CC)[C@@H](C)CC)[C@@H](C)O)C(=O)N[C@@H](C)C(=O)N[C@@H](CO)C(=O)N[C@@H](Cc1ccc(O)cc1)C(=O)N[C@@H](CC(C)C)C(=O)NCC(=O)N[C@@H](CO)C(=O)N[C@@H](C)C(=O)N[C@@H](CCC(N)=O)C(=O)N[C@H](C(=O)N[C@@H](CCCNC(=N)N)C(=O)N[C@@H](CS)C(=O)NCC(=O)N[C@@H](CCCCN)C(=O)N[C@@H](CC(=O)O)C(=O)N[C@@H](CC(N)=O)C(=O)N[C@@H](CCCCN)C(=O)N[C@@H](CCCCN)C(=O)N[C@@H](CCCCN)C(=O)O)[C@@H](C)O (H-STIICSATLSFIASYLGSAQTRCGKDNKKK-OH) | inactive | inactive | inactive | inactive | 8.5 | inactive | inactive | inactive | 10 | inactive | 85 (≈ 271 µg/mL) |
| CC[C@H](C)[C@H](NC(=O)CNC(=O)[C@H](CO)NC(=O)[C@@H](NC(=O)[C@H](C)NC(=O)[C@H](C)NC(=O)[C@H](CO)NC(=O)[C@@H](NC(=O)[C@H](CS)NC(=O)[C@@H](NC(=O)[C@H](CCCCN)NC(=O)[C@H](CO)NC(=O)[C@H](CO)NC(=O)[C@H](C)NC(=O)[C@H](C)NC(=O)[C@H](C)NC(=O)[C@H](CO)NC(=O)[C@H](CCCCN)NC(=O)[C@H](CC(C)C)NC(=O)[C@@H](NC(=O)[C@@H](NC(=O)[C@@H]1CCCN1C(=O)[C@@H](NC(=O)[C@@H]1CCCN1C(=O)[C@@H](NC(=O)[C@@H](N)Cc1c[nH]c2ccccc12)[C@@H](C)O)[C@@H](C)O)[C@@H](C)CC)[C@@H](C)CC)C(C)C)[C@@H](C)CC)C(C)C)C(=O)NCC(=O)NCC(=O)N[C@@H](CC(C)C)C(=O)N[C@H](C(=O)N[C@@H](CO)C(=O)N[C@@H](Cc1ccc(O)cc1)C(=O)N[C@@H](CC(N)=O)C(=O)N[C@@H](CC(N)=O)C(=O)N[C@@H](CC(=O)O)C(=O)N[C@@H](CS)C(=O)N[C@@H](CC(C)C)C(=O)NCC(=O)O)C(C)C (H-WTPTPIILKSAAASSKVCISAAVSGIGGLVSYNNDCLG-OH) | inactive | inactive | inactive | inactive |  | inactive | inactive | inactive | 0.6 | inactive | 80 (≈ 301 µg/mL) |
| C=C(NC(=O)[C@H](NC(=O)[C@@H](Cc1cnc[nH]1)NC(=O)[C@H](NC(=O)[C@@H](CO)NC(=O)[C@H]1CS[C@H](C)[C@@H]2NC(=O)[C@@H](C)NC(=O)[C@@H](NC(=O)[C@@H](CCCCN)NC(=O)[C@@H](CCSC)NC(=O)[C@@H](CC(N)=O)[C@H]3CS[C@H](C)[C@H](NC(=O)[C@@H](CCCCN)NC(=O)[C@H]4CS[C@H](C)[C@H](NC(=O)[C@H]5CSC[C@H](NC(=O)/C(=C/C)NC(=O)[C@H](N)[C@H](C)CC)C(=O)N[C@H]([C@H](C)CC)C(=O)NC(=C)C(=O)N[C@H](CC(C)C)C(=O)N5)C(=O)N5CCC[C@@H]5C(=O)NCC(=O)N4)C(=O)NCC(=O)N[C@H](C)C(=O)N[C@H](CC(C)C)C(=O)N[C@H](CCSC)C(=O)NCC(=O)N3)[C@@H](C)SC[C@@H](NC2=O)C(=O)N[C@H](Cc2cnc[nH]2)C(=O)N1)[C@H](C)CC)C(C)C)C(=O)N[C@H](CCCCN)C(=O)O [PRENISIN] |  |  |  |  |  |  |  |  | 0.004 |  | 20 (≈ 66.2 µg/mL) |
